The record followed here is ChEMBL document CHEMBL1268908, “Design, synthesis, radiolabeling, and in vivo evaluation of carbon-11 labeled N-[2-[4-(3-cyanopyridin-2-yl)piperazin-1-yl]ethyl]-3-methoxybenzamide, a potential positron emission tomography tracer for the dopamine D(4) receptors” (J Med Chem, 2010).

By Ki is commonly meant the dissociation constant of the complex between target and ligand, obtained from inhibition or displacement. By logP is commonly meant a log measure of how a compound divides between an organic and an aqueous phase. For orientation: pKa means the negative logarithm of the acid dissociation constant. Read a high pKa as a weaker acid or stronger base. Usually logD stands for lipophilicity at a set pH, counting ionised and neutral species. Read a high logD as higher lipophilicity.

Molecules are shown by their SMILES. The source made the active and inactive calls. No cut-off for these calls is given here. A value given as a limit tells only on which side of the number the result lay.

The target in series [1] is D(3) dopamine receptor (Homo sapiens) (UniProt P35462). Put plainly: Displacement of [3H]MSP from human dopamine D3 receptor expressed in CHO-K1 cells at 1 uM after 90 mins by scintillation counting. The format is cell-based. The essentials:
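Frozen CHO-K1 membranes carrying human D3 receptor, incubated with about […] [3H]methylspiperone and 1 μM compound for 90 min at 25 °C in 50 mM Tris pH 7.4. Nonspecific binding defined with 5 μM 7-OH-DPAT. Filtered on PEI-treated GF/C and scintillation counted; triplicate points, experiment repeated 3–4 times.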

Series [2] in a line: Drug level in CD1 mouse brain at 10 mg/kg, ip after 30 mins. Conditions: read-out: Drug uptake. The class given is ADME, organism-based. Also noted: dose 10 mg/kg, route intraperitoneal.
Series [3] addresses 5-hydroxytryptamine receptor 2A (Homo sapiens) (UniProt P28223). Put plainly: Displacement of [3H]MSP from human 5HT2A receptor expressed in HEK293 cells at 1 uM after 90 mins by scintillation counting. The format is cell-based. An outline of the steps:
(§1)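 HEK293 membranes stably expressing rat D2 or human 5-HT1A, 5-HT2A or 5-HT2C receptors, used fresh. Incubated 90 min at 25 °C in 50 mM Tris pH 7.4 with about […] radioligand and 1 μM compound (DMSO or DMF stock diluted ≥1:1000). Nonspecific binding defined by (+)-butaclamol for D2, NAN-190 for 5-HT1A and mianserin for 5-HT2A/2C. PEI-GF/C filtration, scintillation count; % displacement from triplicates, 3–4 repeats.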

Series [4] concerns Plasma. Put plainly: Drug level in CD1 mouse plasma at 10 mg/kg, ip after 30 to 60 mins. The class given is ADME, organism-based. The arrangement: dose 10 mg/kg, route intraperitoneal. Conditions: in vivo. An outline of the steps: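 Male CD1 mice, 25–30 g, given 10 mg/kg ip in ethanol/PEG 40/saline (10:40:50). Killed at 15–240 min. Plasma (0.2 mL) alkalinised and extracted into dichloromethane with a 1-(2-thiazolyl)piperazine internal standard, then run on gradient reversed-phase HPLC-UV at 264 nm; quantification limit about 100 ng/mL. Mean ± SD, n = 3.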

Series [5] concerns the target T1, D(4) dopamine receptor (Rattus norvegicus, UniProt P30729).
T1 sequence (P30729 whole entry): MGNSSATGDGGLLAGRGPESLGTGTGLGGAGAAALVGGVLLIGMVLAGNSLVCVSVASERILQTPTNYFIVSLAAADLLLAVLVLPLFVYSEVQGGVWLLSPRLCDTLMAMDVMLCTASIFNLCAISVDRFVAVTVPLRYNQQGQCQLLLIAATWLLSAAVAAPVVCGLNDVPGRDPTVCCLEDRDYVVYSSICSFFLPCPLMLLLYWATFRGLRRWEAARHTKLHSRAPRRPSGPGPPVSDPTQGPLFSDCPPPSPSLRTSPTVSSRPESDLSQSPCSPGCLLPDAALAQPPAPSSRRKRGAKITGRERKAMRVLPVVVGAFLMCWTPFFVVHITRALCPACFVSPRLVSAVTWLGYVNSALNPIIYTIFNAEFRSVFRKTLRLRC
In words: Displacement of [3H]MSP from rat dopamine D4 receptor expressed in HEK293 cells after 90 mins by scintillation counting. The format is cell-based. The essentials:
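Competition binding on fresh membranes from HEK293 cells stably expressing rat D4 receptor, with about […] [3H]methylspiperone for 90 min at 25 °C in 50 mM Tris pH 7.4; (+)-butaclamol defined nonspecific binding. Filtered and scintillation counted. IC50 converted to Ki by Cheng–Prusoff; triplicates, 3–4 experiments.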
On the technique in general: In a radioligand displacement assay an active substance lowers the binding of a labelled ligand.

The target of series [6] is T2, 5-hydroxytryptamine receptor 1A (Homo sapiens) (UniProt P08908).
T2 sequence (whole entry): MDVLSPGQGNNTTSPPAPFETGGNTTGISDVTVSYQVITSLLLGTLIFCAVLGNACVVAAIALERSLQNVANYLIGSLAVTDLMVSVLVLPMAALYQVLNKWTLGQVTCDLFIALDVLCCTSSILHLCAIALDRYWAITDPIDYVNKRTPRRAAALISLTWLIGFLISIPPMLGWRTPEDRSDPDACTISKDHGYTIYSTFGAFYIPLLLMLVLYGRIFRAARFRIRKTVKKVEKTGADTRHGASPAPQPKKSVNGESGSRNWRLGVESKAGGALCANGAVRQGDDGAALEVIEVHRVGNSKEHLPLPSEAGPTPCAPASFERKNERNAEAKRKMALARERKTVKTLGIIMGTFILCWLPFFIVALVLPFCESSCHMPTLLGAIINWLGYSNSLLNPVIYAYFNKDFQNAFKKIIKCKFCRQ
Put plainly: Displacement of [3H]MPPF from human 5HT1A receptor expressed in HEK293 cells at 1 uM after 90 mins by scintillation counting. The class given is cell-based. An outline of the steps: as §1

The target in series [7] is Cannabinoid receptor 1 (Rattus norvegicus) (UniProt P20272). In words: Displacement of [3H]CP55940 from CB1 receptor in rat brain at 1 uM after 180 mins by scintillation counting.
Sequence of Cannabinoid receptor 1 (Rattus norvegicus) (P20272 whole entry): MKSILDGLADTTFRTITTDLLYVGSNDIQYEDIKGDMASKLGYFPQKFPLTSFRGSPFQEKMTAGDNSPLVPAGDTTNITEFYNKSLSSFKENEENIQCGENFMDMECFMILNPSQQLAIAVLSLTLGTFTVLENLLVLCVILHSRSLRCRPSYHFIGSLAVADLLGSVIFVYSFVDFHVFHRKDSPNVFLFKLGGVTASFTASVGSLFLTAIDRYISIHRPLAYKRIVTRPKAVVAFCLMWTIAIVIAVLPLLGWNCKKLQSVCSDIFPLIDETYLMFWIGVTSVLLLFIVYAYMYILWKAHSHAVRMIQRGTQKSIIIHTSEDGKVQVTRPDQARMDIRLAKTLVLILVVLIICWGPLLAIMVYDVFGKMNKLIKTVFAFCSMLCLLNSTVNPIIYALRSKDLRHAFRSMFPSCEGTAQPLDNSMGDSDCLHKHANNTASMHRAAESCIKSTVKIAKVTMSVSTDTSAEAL
Series [8] is described as follows: Lipophilicity, log P of the compound. The format is physicochemical. Particulars: octanol/water.
Series [9] is described as follows: Drug level in CD1 mouse plasma at 10 mg/kg, ip after 30 mins. The class given is ADME, organism-based. The arrangement: dose 10 mg/kg, route intraperitoneal. Conditions: read-out: Drug uptake.
Series [10] can be described thus: Dissociation constant, pKa of the compound. The class given is physicochemical.
Series [11] addresses D(2) dopamine receptor (Rattus norvegicus) (UniProt P61169). In words: Displacement of [3H]MSP from rat dopamine D2L receptor expressed in HEK293 cells at 1 uM after 90 mins by scintillation counting. The class given is cell-based. An outline of the steps: as §1
Series [12] addresses T3, D(4) dopamine receptor (Rattus norvegicus) (UniProt P30729).
T3 sequence (whole entry): T1 sequence (P30729 whole entry)
In words: Agonist activity at rat dopamine D4 receptor expressed in HEK293 cells assessed as decrease in forskolin-stimulated levels of cAMP accumulation up to 10 uM. The format is functional, cell-based. For orientation: Cyclic AMP is a second messenger, typically raised through Gs and lowered through Gi signalling.

Series [13] deals with Sigma non-opioid intracellular receptor 1 (Homo sapiens) (UniProt Q99720). Put plainly: Displacement of [3H](+)-pentazocine from human sigma 1 receptor expressed in MCF7 cells at 1 uM after 180 mins by scintillation counting. The format is cell-based. An outline of the steps: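 Membranes from MCF-7 cells stably expressing cloned human σ1 receptor, 0.01–0.05 mg/mL protein, in 50 mM Tris pH 8.0. Incubated 180 min at 37 °C with shaking with 1 nM [3H]-(+)-pentazocine and 1 μM compound; BD1063 defined nonspecific binding. Filtered on PEI-treated GF/C, washed with ice-cold buffer, scintillation counted; triplicates, 3–4 experiments.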
Sequence of Sigma non-opioid intracellular receptor 1 (Homo sapiens) (Q99720 whole entry): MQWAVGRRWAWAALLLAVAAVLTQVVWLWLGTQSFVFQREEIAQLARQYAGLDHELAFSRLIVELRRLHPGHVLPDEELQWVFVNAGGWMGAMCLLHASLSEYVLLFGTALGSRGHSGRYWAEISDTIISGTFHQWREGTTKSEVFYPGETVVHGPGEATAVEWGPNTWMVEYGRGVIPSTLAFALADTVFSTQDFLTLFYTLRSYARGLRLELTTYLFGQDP

Series [14] deals with T4, 5-hydroxytryptamine receptor 2C (Homo sapiens) (UniProt P28335).
T4 sequence (whole entry): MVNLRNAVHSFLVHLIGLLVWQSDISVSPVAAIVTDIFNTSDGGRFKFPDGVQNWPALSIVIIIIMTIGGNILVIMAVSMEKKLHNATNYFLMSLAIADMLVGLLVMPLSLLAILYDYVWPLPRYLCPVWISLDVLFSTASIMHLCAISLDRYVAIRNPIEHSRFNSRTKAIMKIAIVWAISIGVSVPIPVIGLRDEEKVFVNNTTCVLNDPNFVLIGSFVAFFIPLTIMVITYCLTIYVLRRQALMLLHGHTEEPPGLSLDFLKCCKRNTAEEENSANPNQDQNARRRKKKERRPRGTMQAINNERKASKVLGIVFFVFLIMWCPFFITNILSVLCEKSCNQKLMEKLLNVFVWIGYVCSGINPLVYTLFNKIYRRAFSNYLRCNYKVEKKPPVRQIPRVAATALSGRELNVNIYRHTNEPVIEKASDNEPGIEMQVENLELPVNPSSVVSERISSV
In words: Displacement of [3H]mesulergine from human 5HT2C receptor expressed in HEK293 cells at 1 uM after 90 mins by scintillation counting. The format is cell-based. An outline of the steps: as §1

Series [15] in a line: Distribution coefficient, log D of the compound at pH 7.4. The class given is physicochemical. Conditions: octanol/water.
Series [16] can be described thus: Drug level in CD1 mouse brain at 10 mg/kg, ip after 15 mins. Also noted: dose 10 mg/kg, route intraperitoneal. Particulars: read-out: Drug uptake. The format is ADME, organism-based.
A short description of series [17]: Drug level in CD1 mouse plasma at 10 mg/kg, ip after 15 mins. The class given is ADME, organism-based. The arrangement: dose 10 mg/kg, route intraperitoneal. Conditions: read-out: Drug uptake.

Sequence of D(2) dopamine receptor (Rattus norvegicus) (P61169 whole entry): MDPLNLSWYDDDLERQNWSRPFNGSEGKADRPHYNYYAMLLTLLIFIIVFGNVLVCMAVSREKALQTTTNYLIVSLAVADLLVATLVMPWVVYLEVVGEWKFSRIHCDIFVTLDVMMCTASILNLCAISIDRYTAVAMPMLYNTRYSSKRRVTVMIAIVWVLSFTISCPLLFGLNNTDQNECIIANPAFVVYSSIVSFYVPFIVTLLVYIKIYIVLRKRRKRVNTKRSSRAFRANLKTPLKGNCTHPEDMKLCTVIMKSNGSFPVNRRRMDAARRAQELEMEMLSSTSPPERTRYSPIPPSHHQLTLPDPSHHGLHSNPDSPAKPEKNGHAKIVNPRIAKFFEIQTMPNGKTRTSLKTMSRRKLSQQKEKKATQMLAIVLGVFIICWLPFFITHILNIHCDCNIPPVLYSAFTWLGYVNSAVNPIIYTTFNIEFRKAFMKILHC
Sequence of D(3) dopamine receptor (Homo sapiens) (P35462 whole entry): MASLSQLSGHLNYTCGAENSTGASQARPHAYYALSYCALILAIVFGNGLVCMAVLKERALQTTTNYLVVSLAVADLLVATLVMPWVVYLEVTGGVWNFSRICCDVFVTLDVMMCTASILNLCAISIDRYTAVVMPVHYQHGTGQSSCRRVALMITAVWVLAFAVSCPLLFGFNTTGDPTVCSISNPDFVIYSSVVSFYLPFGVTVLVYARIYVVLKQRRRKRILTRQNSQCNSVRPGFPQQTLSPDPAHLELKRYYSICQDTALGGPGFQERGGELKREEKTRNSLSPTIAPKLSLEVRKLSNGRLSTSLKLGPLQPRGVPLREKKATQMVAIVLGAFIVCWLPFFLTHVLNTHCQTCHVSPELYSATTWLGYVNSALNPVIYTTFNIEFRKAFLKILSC
Sequence of 5-hydroxytryptamine receptor 2A (Homo sapiens) (P28223 whole entry): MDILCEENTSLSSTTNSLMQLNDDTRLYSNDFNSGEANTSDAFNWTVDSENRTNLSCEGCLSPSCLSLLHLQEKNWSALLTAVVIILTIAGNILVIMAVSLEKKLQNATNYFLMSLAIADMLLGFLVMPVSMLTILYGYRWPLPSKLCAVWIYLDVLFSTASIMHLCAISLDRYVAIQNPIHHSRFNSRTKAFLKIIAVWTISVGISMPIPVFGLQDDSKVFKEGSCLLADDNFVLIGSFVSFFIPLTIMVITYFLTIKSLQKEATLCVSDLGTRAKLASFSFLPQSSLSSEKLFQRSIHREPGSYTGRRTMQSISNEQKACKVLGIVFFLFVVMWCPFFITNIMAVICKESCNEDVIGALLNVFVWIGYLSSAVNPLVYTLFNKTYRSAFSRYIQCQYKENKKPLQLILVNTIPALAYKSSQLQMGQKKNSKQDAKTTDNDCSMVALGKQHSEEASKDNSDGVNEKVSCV

Regarding `COc1cccc(C(=O)NCCN2CCN(c3ncccc3C#N)CC2)c1`, the Activity amounted to 5.1% in series [1]; 24% in series [3]; 9.3% in [6]; 6.5% in series [7]; 4.4% in [11]; 8.3% in series [13]. Besides, the Activity in series [14] is 3.2%. In addition, the results for the concentration at 0.5 h in series [2] and in series [9] were 140 ng/g and 370 ng/mL, respectively. Also, the Drug uptake in series [4] came to 0.1 µg/mL. Also, the Ki in [5] was determined as 1.52 nM. Also, the logP in series [8] was found to be 2.55. In series [10], this compound gave a pKa of 6.71. The outcome in series [12] was Active.
On to `Cc1ccc(N2CCN(CCNC(=O)c3ccc(F)cc3)CC2)cc1`, for which the affinity in series [5] corresponds to a Ki of 2.64 nM. Further, in [10], the pKa was determined as 6.31. Besides, the values for the Activity in series [11] and in series [13] were 29% and 21%, respectively.
In turn, `COc1cccc(C(=O)NCCN2CCN(c3ccc(C)cc3)CC2)c1` gave a pKa in [10] of 6.46. In [15], the logD stood at 2.78. The compound also displayed an Activity in [13] of 7.2%.
For `N#Cc1cccnc1N1CCN(CCNC(=O)c2ccc(F)cc2)CC1`, the Activity in series [1] was 7.2%; in [3], 53%; in series [6], 29%; in series [7], 9.9%; in series [11], 32%; in series [13], 1%. In series [14], this compound yielded an Activity of 0%. This compound showed a Drug uptake in [4] of under 0.1 µg/mL. Moreover, the Ki in series [5] turned out to be 0.93 nM. This compound also gave a logP in series [8] of 2.37. The same compound gave a pKa in [10] of 6.4. Moreover, the concentration at 0.25 h is 470 ng/g in series [16] and 130 ng/mL in [17]. For the same compound, the result in series [12] was Active.
Take `COc1cccc(C(=O)NCCN2CCN(c3ccc(Cl)cc3)CC2)c1`: the Ki in series [5] was 4.97 nM. Moreover, the pKa in series [10] was determined as 6.19. Also, the Activity in [11] was found to be 7.8%; in series [13], 22%.
`COc1cccc(C(=O)NCCN2CCN(c3ccc(Cl)cn3)CC2)c1` gave a logP in series [8] of 3.29. Further, the pKa in series [10] was determined as 6.45. In addition, the Activity in series [13] worked out at 15%.
In series [5], `O=C(NCCN1CCN(c2ccc(Cl)cc2)CC1)c1ccc(F)cc1` registered a Ki of 1.76 nM. Further, the logP in [8] is recorded as 3.75. This compound showed a pKa in series [10] of 6.46. The Activity in series [11] stood at 48%; in [13] it was 29%.
As to `O=C(NCCN1CCN(c2noc3ccccc23)CC1)c1ccc(F)cc1`, the Ki in series [5] was found to be 0.34 nM. In series [8], this compound returned a logP of 3.79. For the same compound, the pKa in series [10] was 6.43. Besides, the Activity was 89% in series [11] and 21% in series [13]. Moreover, the logD in series [15] came to 3.75.
With `COc1cccc(C(=O)NCCN2CCN(c3ccc(C#N)cc3)CC2)c1`, the Ki in series [5] is 63.9 nM. The Activity came to 0% in series [11] and 27% in series [13].
Turning to `O=C(NCCN1CCN(c2ccc(Cl)cn2)CC1)c1ccc(F)cc1`, the inhibitory constant (Ki) in [5] stood at 2.92 nM. In [8], this compound displayed a logP of 3.42. Further, the pKa in series [10] was found to be 6.58. Also, the Activity in series [11] was 43%; in series [13], 33%.
The compound `COc1cccc(C(=O)NCCN2CCN(c3noc4ccccc34)CC2)c1` came in with a Ki in series [5] of 1.93 nM. The same compound had a pKa in series [10] of 6.24. The figures for the Activity in series [11] and in series [13] were 84% and 13%, respectively.
`N#Cc1ccc(N2CCN(CCNC(=O)c3ccc(F)cc3)CC2)cc1` returned a Ki in [5] of 32.7 nM. The compound also yielded a logP in [8] of 3.07. The pKa in [10] amounted to 6.43. The Activity in series [11] is 0%; in [13], 4.6%.
